Tests used:
[1] = folding enthalpy; higher = less favourable; fluorescence melt of hairpins on a sequencing array, two-state fit; conditions: sodium 0.088 M
Procedure, shortened: (§1)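 Library hairpins on a sequenced MiSeq flow cell carried annealed Cy3 and quencher oligos, and their Cy3 fluorescence was imaged in 50 mM Na-HEPES pH 8.0 with 25 mM NaCl, in 2.5 °C steps up to 60 °C. Signals were normalised to Cy3 before quenching and to control constructs. Melting temperature and folding enthalpy were obtained from bootstrapped two-state fits, combined by inverse-variance weighting across four replicates, and the fitted temperatures were then raised by 9.35 °C to match UV melts.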

[2] = melting temperature; fluorescence melt of hairpins on a sequencing array, two-state fit, raised by 9.35 °C to match UV melts; conditions: sodium 0.088 M
Procedure, shortened: as §1

GGCTTCGAAAGAACGGCC ((((((....)))..)))
folding enthalpy [1]: -27.9 kcal/mol
Tm [2]: 43 °C

GATGACGGAAACATCATC (((((.(....).)))))
folding enthalpy [1]: -31.2 kcal/mol
Tm [2]: 34.8 °C

GCTTGCGAAAGCAACAGC ((((((....)))..)))
folding enthalpy [1]: -11.4 kcal/mol
Tm [2]: 44.4 °C

GATTGGGGAAACCCAATC (((((((....)))))))
folding enthalpy [1]: -41 kcal/mol
Tm [2]: 61 °C

GTCCTTCGAAAGAACGAC (((.(((....))).)))
folding enthalpy [1]: -23.3 kcal/mol
Tm [2]: 33.5 °C

GACGTCCGAAAGGAGGTC (((.(((....))).)))
folding enthalpy [1]: -30.9 kcal/mol
Tm [2]: 58.3 °C

GTCTTTCGAAAGAATGAC (((.(((....))).)))
folding enthalpy [1]: -36.6 kcal/mol
Tm [2]: 45.2 °C

GGTAGACGAAAGTCACC (((.(((....))))))
folding enthalpy [1]: -23.6 kcal/mol
Tm [2]: 50.8 °C

GGCCCCGGAAACGAGGCC ((((.((....)).))))
folding enthalpy [1]: -38.4 kcal/mol
Tm [2]: 57.5 °C

GATAACGGAAACGTCATC (((.(((....))).)))
folding enthalpy [1]: -19.3 kcal/mol
Tm [2]: 31.4 °C

GGGGATGGAAACGTTCCC (((.(.(....).).)))
folding enthalpy [1]: -30 kcal/mol
Tm [2]: 39 °C

GATCATCGAGATGATC ((((((....))))))
folding enthalpy [1]: -45.2 kcal/mol
Tm [2]: 54.2 °C

GATCGTCAGACGATC ((((((...))))))
folding enthalpy [1]: -35.2 kcal/mol
Tm [2]: 52.5 °C

GCGTTCAAACGC ((((....))))
folding enthalpy [1]: -24.5 kcal/mol
Tm [2]: 53.1 °C

GTGTCCCGAAAGGGTCAC (((.(((....))).)))
folding enthalpy [1]: -30.8 kcal/mol
Tm [2]: 57.9 °C

GATCTAGCCTAGATC ((((((...))))))
folding enthalpy [1]: -28.4 kcal/mol
Tm [2]: 40.8 °C

GCGTCGCGAAAGCGGGGC ((..(((....)))..))
folding enthalpy [1]: -29 kcal/mol
Tm [2]: 67.4 °C

GCTACACGAAAGTGAAGC (((.(((....))).)))
folding enthalpy [1]: -35.3 kcal/mol
Tm [2]: 54.2 °C

GCCGCAGGAAACTGTGGC (((.(((....))).)))
folding enthalpy [1]: -39.4 kcal/mol
Tm [2]: 60.3 °C

GATCAACCCTTTGATC ((((((....))))))
folding enthalpy [1]: -39.2 kcal/mol
Tm [2]: 46.1 °C

GTAGGTGGAAACATCTAC ((((.((....)).))))
folding enthalpy [1]: -31.3 kcal/mol
Tm [2]: 42.4 °C

GCCTTGCGAAAGCTCGGC (((..((....))..)))
folding enthalpy [1]: -21.9 kcal/mol
Tm [2]: 53.1 °C

GCGCTTGGAAACAAGCAC (.(((((....))))).)
folding enthalpy [1]: -15.2 kcal/mol
Tm [2]: 45.7 °C

GGCTCCGAAAGGATCGCC ((((((....)))..)))
folding enthalpy [1]: -21.7 kcal/mol
Tm [2]: 47.2 °C

GCACTCGAAAGAGATGC ((((((....))).)))
folding enthalpy [1]: -29.4 kcal/mol
Tm [2]: 49.4 °C

GATGCCGAAAGGCTTATC ((((((....)))..)))
folding enthalpy [1]: -6.76 kcal/mol
Tm [2]: 31.5 °C

GATCGATTTTTCGATC ((((((....))))))
folding enthalpy [1]: -44.3 kcal/mol
Tm [2]: 54.7 °C

GGAACTGAAAAGTTCC ((((((....))))))
folding enthalpy [1]: -38.3 kcal/mol
Tm [2]: 56.4 °C

GCACCGCGAAAGCAGAGC ((.(.((....)).).))
folding enthalpy [1]: -15.2 kcal/mol
Tm [2]: 41.5 °C

GAGTCCGAAAGGATCTC ((((((....))).)))
folding enthalpy [1]: -31 kcal/mol
Tm [2]: 50 °C

GCGTGGCGAAAGCGAAGC ((.(.((....)).).))
folding enthalpy [1]: -16.9 kcal/mol
Tm [2]: 50.5 °C

GATGTCCCGAAAGGGATC (((..(((....))))))
folding enthalpy [1]: -9.1 kcal/mol
Tm [2]: 33.6 °C

GCCATATCGAAAGATGGC (((..(((....))))))
folding enthalpy [1]: -34.6 kcal/mol
Tm [2]: 48.2 °C

GGGACCGGAAACGATCCC ((((.((....)).))))
folding enthalpy [1]: -45.8 kcal/mol
Tm [2]: 50.8 °C

GATCGTGCACACGATC ((((((....))))))
folding enthalpy [1]: -41.3 kcal/mol
Tm [2]: 64.7 °C

GGCTTTGGAAACAAGGCC (((.(((....))).)))
folding enthalpy [1]: -40.5 kcal/mol
Tm [2]: 51.6 °C

GATCGAAGGGTCGATC ((((((....))))))
folding enthalpy [1]: -31.6 kcal/mol
Tm [2]: 50.6 °C

GTCGTTCGAAAGAAAGAC (((.(((....))).)))
folding enthalpy [1]: -31.2 kcal/mol
Tm [2]: 47.8 °C

GCACCAGAAATGGTGC ((((((....))))))
folding enthalpy [1]: -35.6 kcal/mol
Tm [2]: 67.8 °C

GCGCGGCGAAAGCCAGGC ((..(((....)))..))
folding enthalpy [1]: -14.1 kcal/mol
Tm [2]: 54.4 °C

GCGGACGAAAGTCATCGC ((((((....)))..)))
folding enthalpy [1]: -25.7 kcal/mol
Tm [2]: 50.1 °C

GACTAAGCGAAAGCTGTC (((..(((....))))))
folding enthalpy [1]: -15 kcal/mol
Tm [2]: 45 °C

GGTTGCGCGAAAGCGACC (((..(((....))))))
folding enthalpy [1]: -18 kcal/mol
Tm [2]: 42.8 °C

GCGACTCGTCGC ((((....))))
folding enthalpy [1]: -33.6 kcal/mol
Tm [2]: 68.3 °C

GCATACGAAAGTAAGTGC ((((((....)))..)))
folding enthalpy [1]: -21.4 kcal/mol
Tm [2]: 34.5 °C

GGCATCGGAAACGATACC ((.((((....)))).))
folding enthalpy [1]: -27.1 kcal/mol
Tm [2]: 45.6 °C

GTTTTCCGAAAGGAGAAC (((.(((....))).)))
folding enthalpy [1]: -30.4 kcal/mol
Tm [2]: 47.1 °C

Source: the array DNA melting data of Ke et al. (doi:10.1101/2024.01.08.574731)
